ChEMBL document CHEMBL1828502, “Quinolinyl and quinolinyl N-oxide chalcones: synthesis, antifungal and cytotoxic activities” (Eur J Med Chem, 2011)
Converted amounts (≈) assume the structure as drawn.

Experiments:
[1] = tested on: Cryptococcus gattii species complex; experiment: Antifungal activity against Cryptococcus gattii by two fold serial dilution method; format: functional, Cryptococcus bacillisporus
Outline: (§1)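 Broth microdilution MIC following CLSI M27-A2 with twofold serial dilutions; strains ATCC 18804 (C. albicans), ATCC 22019 (C. parapsilosis), ATCC 750 (C. tropicalis), ATCC 32608 (C. gattii), kept on Sabouraud dextrose agar at 4 °C. Amphotericin B and trimethoprim/sulfamethoxazole served as positive controls.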

Candida tropicalis [2] = experiment: Antifungal activity against Candida tropicalis by two fold serial dilution method; format: functional; outline: as §1
Candida albicans = experiment: Antifungal activity against Candida albicans by two fold serial dilution method; format: functional; outline: as §1
Candida parapsilosis = experiment: Antifungal activity against Candida parapsilosis by two fold serial dilution method; format: functional; details: Lodderomyces parapsilosis; outline: as §1
[3] = tested on: Paracoccidioides brasiliensis; experiment: Antifungal activity against Paracoccidioides brasiliensis Pb18 by serial dilution method; format: functional
HL-60 = experiment: Anticancer activity against human HL60 cells after 48 hrs by MTT assay; format: functional, cell-based
Outline: (§2)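 HL60 and Jurkat leukemia lines plated at 50,000 and 100,000 cells/well respectively and pre-incubated 24 h at 37 °C, 5% CO2. Compounds dissolved in DMSO and tested over a concentration range of […] for 48 h. Viability read by MTT reduction (4 h), formazan dissolved in acidic isopropanol, OD 590 nm. Values normalized to 0.05% DMSO control; IC50 taken graphically from dose-effect curves. Triplicate, three separate days.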

UACC-62 = experiment: Anticancer activity against human UACC62 cells after 48 hrs by sulforhodamine B assay; format: functional, cell-based
Outline: (§3)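 Solid tumour lines from NCI (NCI colorimetric protocol), seeded and pre-incubated 24 h at 37 °C, 5% CO2, then exposed to compounds for 48 h. Proteins fixed with trichloroacetic acid, stained with sulforhodamine B, dye dissolved in 10 mM Tris, absorbance at 515 nm compared against initial-density control wells. IC50 from dose-response curves built with 1:2 serial dilutions; duplicate, repeated at least three times.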

MCF7 = experiment: Anticancer activity against human MCF7 cells after 48 hrs by sulforhodamine B assay; format: functional, cell-based; outline: as §3
TK-10 = experiment: Anticancer activity against human TK10 cells after 48 hrs by sulforhodamine B assay; format: functional, cell-based; outline: as §3
Jurkat = experiment: Anticancer activity against human Jurkat cells after 48 hrs by MTT assay; format: functional, cell-based; outline: as §2
[4] = tested on: Paracoccidioides brasiliensis; experiment: Antifungal activity against Paracoccidioides brasiliensis Pb18 after 10 days by broth microdilution method in presence of 1 M osmotic stabilizer sorbitol; format: functional; details: 240 h
[5] = tested on: Cryptococcus gattii species complex; experiment: Antifungal activity against Cryptococcus gattii by two fold serial dilution method after 3 days by broth microdilution method in presence of 1 M osmotic stabilizer sorbitol; format: functional, Cryptococcus bacillisporus; details: 72 h
Candida tropicalis [6] = experiment: Antifungal activity against Candida tropicalis after 2 days by broth microdilution method in presence of 1 M osmotic stabilizer sorbitol; format: functional; details: 48 h
[7] = Homo sapiens, UACC-62, 48 h, read-out: IC50
[8] = Homo sapiens, MCF7, 48 h, read-out: IC50
[9] = Homo sapiens, TK-10, 48 h, read-out: IC50
[10] = Homo sapiens, HL-60, 48 h, read-out: IC50
[11] = Homo sapiens, Jurkat, 48 h, read-out: IC50

Row | Structure (SMILES) | MIC [1] | MIC (Candida tropicalis [2]) | MIC (Candida albicans) | MIC (Candida parapsilosis) | MIC [3] | IC50 (HL-60; hl-60) | IC50 (UACC-62; [7]) | IC50 (MCF7; [8]) | IC50 (TK-10; [9]) | IC50 (Jurkat; jurkat) | IC50 (HL-60; [10]) | MIC [4] | MIC [5] | MIC (Candida tropicalis [6]) | IC50 (Jurkat; [11]) | IC50 (UACC-62; uacc-62) | IC50 (TK-10; tk-10) | IC50 (MCF7; mcf7)
1 | C[C@@H]1[C@H](O)[C@@H](C)/C=C/C=C/C=C/C=C/C=C/C=C/C=C/[C@H](O[C@@H]2O[C@H](C)[C@@H](O)[C@H](N)[C@@H]2O)C[C@@H]2O[C@](O)(C[C@@H](O)C[C@@H](O)[C@H](O)CC[C@@H](O)C[C@@H](O)CC(=O)O[C@H]1C)C[C@H](O)[C@H]2C(=O)O [AMPHOTERICIN B] | 1.2 µg/mL (≈ 1.3 µM) | 0.25 µg/mL (≈ 0.271 µM) | 1 µg/mL (≈ 1.08 µM) | 0.5 µg/mL (≈ 0.541 µM) | 0.006 µg/mL (≈ 0.00649 µM) | – | – | – | – | – | – | – | – | – | – | – | – | –
2 | O=C(/C=C/c1ccc2ncccc2c1)c1ccccc1 | 125 µg/mL (≈ 482 µM) | > 500 µg/mL | > 500 µg/mL | > 500 µg/mL | – | Not Active | 3.83 µg/mL (≈ 14.8 µM) | 1.1 µg/mL (≈ 4.24 µM) | 7 µg/mL (≈ 27 µM) | Not Active | – | – | – | – | – | – | – | –
3 | O=C(/C=C/c1ccc2c(ccc[n+]2[O-])c1)c1ccc(Cl)cc1 | 250 µg/mL (≈ 807 µM) | > 500 µg/mL | > 500 µg/mL | > 500 µg/mL | 15.5 µg/mL (≈ 50 µM) | – | 4.9 µg/mL (≈ 15.8 µM) | 6.6 µg/mL (≈ 21.3 µM) | 1.7 µg/mL (≈ 5.49 µM) | – | 33.8 µg/mL (≈ 109 µM) | 15.6 µg/mL | > 31.2 µg/mL | > 31.2 µg/mL | 4.9 µg/mL (≈ 15.8 µM) | – | – | –
4 | O=C(/C=C/c1ccc2ncccc2c1)c1ccc(Cl)cc1 | > 500 µg/mL | > 500 µg/mL | > 500 µg/mL | > 500 µg/mL | 62.5 µg/mL (≈ 213 µM) | – | – | 0.96 µg/mL (≈ 3.27 µM) | – | – | 8.8 µg/mL (≈ 30 µM) | – | – | – | 15 µg/mL (≈ 51.1 µM) | Not Active | Not Active | –
5 | O=C(/C=C/c1ccc2c(ccc[n+]2[O-])c1)c1ccc(Br)cc1 | 62.5 µg/mL (≈ 176 µM) | > 500 µg/mL | > 500 µg/mL | > 500 µg/mL | 62.5 µg/mL (≈ 176 µM) | – | 4.7 µg/mL (≈ 13.3 µM) | 6.6 µg/mL (≈ 18.6 µM) | 1.1 µg/mL (≈ 3.11 µM) | – | 2.6 µg/mL (≈ 7.34 µM) | – | – | – | 65.5 µg/mL (≈ 185 µM) | – | – | –
6 | COc1ccc(C(=O)/C=C/c2ccc3ncccc3c2)cc1 | > 500 µg/mL | > 500 µg/mL | > 500 µg/mL | > 500 µg/mL | 62.5 µg/mL (≈ 216 µM) | – | 22.5 µg/mL (≈ 77.8 µM) | 0.19 µg/mL (≈ 0.657 µM) | – | – | 12.6 µg/mL (≈ 43.5 µM) | – | – | – | 19.6 µg/mL (≈ 67.7 µM) | – | Not Active | –
7 | C[n+]1cccc2cc(/C=C/C(=O)c3ccc([N+](=O)[O-])cc3)ccc21.[I-] | 31.2 µg/mL | 250 µg/mL | > 500 µg/mL | > 500 µg/mL | 250 µg/mL | Not Active | – | – | – | Not Active | – | > 31.2 µg/mL | 62.5 µg/mL | > 31.2 µg/mL | – | Not Active | Not Active | Not Active
8 | Cc1ccc(C(=O)/C=C/c2ccc3c(ccc[n+]3[O-])c2)cc1 | 500 µg/mL (≈ 1730 µM) | > 500 µg/mL | > 500 µg/mL | > 500 µg/mL | 125 µg/mL (≈ 432 µM) | – | 5.3 µg/mL (≈ 18.3 µM) | 8.3 µg/mL (≈ 28.7 µM) | 1 µg/mL (≈ 3.46 µM) | – | 20.3 µg/mL (≈ 70.2 µM) | – | – | – | 32.5 µg/mL (≈ 112 µM) | – | – | –
9 | O=C(/C=C/c1ccc2ncccc2c1)c1ccc(Br)cc1 | > 500 µg/mL | > 500 µg/mL | > 500 µg/mL | > 500 µg/mL | > 500 µg/mL | – | – | – | – | – | – | – | – | – | – | – | – | –
10 | C[n+]1cccc2cc(/C=C/C(=O)c3ccccc3)ccc21.[I-] | 31.2 µg/mL | 125 µg/mL | > 500 µg/mL | > 500 µg/mL | 500 µg/mL | Not Active | – | – | – | Not Active | – | – | – | – | – | Not Active | Not Active | Not Active
11 | COc1ccc(C(=O)/C=C/c2ccc3c(ccc[n+]3C)c2)cc1.[I-] | 31.2 µg/mL | 62.5 µg/mL | 62.5 µg/mL | 125 µg/mL | 125 µg/mL | – | – | – | – | – | 25.2 µg/mL | > 31.2 µg/mL | 62.5 µg/mL | > 31.2 µg/mL | 11.9 µg/mL | Not Active | Not Active | Not Active
